T cruzi repl = inhibitors of intracellular T. cruzi growth, primary screen, luminescence, NIH3T3 host cells; T. cruzi beta-gal in NIH3T3, 90 h; 300,000 compounds, 1.4% hits; inhibition, % (no concentration beside the values);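 active means mean inhibition across valid replicates above about 55%, limit read from the data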;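 further: signal also drops with host cell toxicity which is not excluded here; 0% = plate median of DMSO wells and 100% = zero luminescence signal; higher percent means less beta-gal luminescence so fewer parasites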
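assay system = mouse NIH/3T3 fibroblasts infected with β-gal-expressing T. cruzi Tulahuen C4 | input = 5,000 NIH/3T3 host cells per well | buffer or medium = DMEM plus 2% FBS | timing = 3 h host attachment, then at least 90 h co-culture | measured by = GalScreen luminescence, 60 min | evaluation = luminescence reflecting intracellular parasite burden, expressed as percent inhibition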
HSF-1 act = HSF-1 activators, primary screen, NIH3T3-HGL cells, MG132 stress, luminescence, single point; NIH3T3-HGL HSF-1 luciferase reporter, 8 h; 100% = twice DMSO control signal; activation, % at 9 µM; 300,000 compounds, 1.7% hits; AID 504408, 2011;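 active means mean replicate activation of at least 50% with a set share of replicates each reaching 50%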;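 further: 0% = median of the neutral control wells and 100% = twice that signal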
Lmaj promast = Leishmania major promastigote growth inhibition, primary screen. AID 1063, 2008. Leishmania major promastigotes, resazurin fluorescence viability. inhibition, % at 10 µM. 200,000 compounds, 9% hits; in the data active means inhibition above about 50%;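 further: promastigotes grown with compound for 44 hours at 28 °C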
Hsp70 activator = Hsp70 transcriptional activators, primary screen, cell-based, HeLa, Hsp70 promoter luciferase, luminescence, 10 µM | HeLa Hsp70 promoter luciferase reporter; scaled: vehicle 0, proteasome-inhibitor control 100% | activation, % at 10 µM | 200,000 compounds, 0.04% hits;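 active means activation above the mean across all tested compounds plus 3 SD, cutoff set per campaign, cut at about 5.5% in these data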;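 further: 100% = MG132 at 30 µM as the positive control and 0% = DMSO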
HSF1 inh = HSF1 inhibitors in luciferase reporter cells, primary screen, cell-based, NIH3T3, luminescence; NIH3T3-HGL HSE-luciferase, MG132-induced, luminescence 8 h; active compounds read low; activity change, negative = inhibition, % at 7.5 µM (by protocol); 300,000 compounds, 0.77% hits; AID 2098, 2009;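 active means more than half of replicate wells show activity change below -50%, luminescence cut by over half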;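 further: luciferase reports HSF-1 transcriptional activity via heat shock element; 0% = median of DMSO wells and -100% = zero luminescence signal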
Numbers without * were called inactive; ? = inconclusive; · = no result shown. This excerpt belongs to a sample that is enriched for hits.

SMILES | T cruzi repl | HSF-1 act | Lmaj promast | Hsp70 activator | HSF1 inh
O=C(NCc1ccco1)c1cc(-c2ccc3c(c2)OCO3)on1 | -9 | 71* | -2 | 0 | 23
CCCC(c1nnnn1C1CCCCC1)N1CCN(C2CCCC2)CC1 (stereo not given) | -22 | 12 | -6 | 0 | 4
Cc1cc(=O)oc2c(C)c(OCC(=O)c3ccccc3)ccc12 | -13 | 9 | · | · | -3
CC(NC(=O)c1ccco1)C(=O)N1CCCCC1 (stereo not given) | 2 | 0 | · | · | 2
N#CCCN(Cc1cccnc1)C(=S)Nc1ccc(OC(F)F)cc1 | -5 | -23 | -6 | 0 | -12
COC(=O)C1=C(C)N=C2SC(C#N)=C(N)N2C1c1cc(OC)c(OC)c(OC)c1 (stereo not given) | -7 | 11 | 0 | 0 | 10
CCCCSc1nc(O)cc(=O)n1CC | 1 | 13 | -5 | 0 | -2
O=C(NCC1COc2ccccc2O1)c1ccc(Cl)cc1 (stereo not given) | 10 | 62* | 0 | 0 | 31
COc1cccc(Nc2nnc(SCC(=O)Nc3sccc3C(N)=O)s2)c1 | 8 | -6 | 65* | 0 | -2
CCC(=O)Nc1ccc(NC(=O)c2ccc3ccccc3c2)cc1 | 7 | 28 | · | · | 10
O=C(CCCn1nnnc1CN1CCOCC1)N1CCC(c2ccc(F)cc2)C1 (stereo not given) | -5 | -14 | · | · | -8
Cn1cc(CNCCN2CCCCC2=O)c(-c2cccc(Cl)c2)n1 | -6 | -12 | -2 | 0 | -3
Cc1ccc(NC(=O)NC(=S)NC(=O)c2ccccc2)cc1 | -3 | 54* | 3 | 0 | 23
O=C(CSc1cccs1)Nc1ccc(Cl)cc1 | -14 | 66* | · | · | 39
O=C(/C=C/c1ccc(Cl)cc1)NC(=S)NN1CCCCC1c1cccnc1 (stereo not given) | -24 | 2 | 91* | 0 | 6
COc1cc([C@H]2[C@@H]3CCCC[C@]3(O)CCN2Cc2ccccc2F)ccc1O | 2 | -3 | 3 | 0 | -2
c1ccc(-c2ncnc3cc4n(c23)CCC4)cc1 | -8 | -3 | -4 | 0 | -7
S=C(NCCc1ccccc1)N1CCN(Cc2ccc(Cl)c(Cl)c2)CC1 | 47 | -70 | 0 | 0 | -62*
N#C/C(=C\c1ccc(OCC(N)=O)cc1)c1ccccc1 | -2 | -16 | 58* | 0 | -7
O=C(NC1=NCCS1)C1CC(=O)N(c2ccc(F)cc2)C1 (stereo not given) | -10 | 87* | -5 | 0 | 40
COc1ccc(NC(=O)c2c3c(nc4ccccc24)CCN(Cc2ccccc2)C3)c(OC)c1 | 46 | 0 | 2 | 0 | -2
CC1CCN(c2ccc(C(=O)NCc3ccco3)cc2[N+](=O)[O-])CC1 | 3 | 20 | 50* | 0 | 12
CCNC(=O)/C(=C\c1ccccc1)NC(=O)/C=C/c1ccccc1 | -17 | -20 | 85* | 0 | -7
Cc1cccc(Cn2nc(C)cc2NC(=O)CCCn2ccc([N+](=O)[O-])n2)c1 | -1 | 11 | -2 | 0 | 12
COc1cccc(CNC(=O)Cc2ccc(S(=O)(=O)N3CCOCC3)s2)c1 | 0 | 14 | · | · | 2
SMILES | T cruzi repl | HSF-1 act | Lmaj promast | Hsp70 activator | HSF1 inh
COc1ccccc1C(c1nnnn1CCc1ccccc1)N1CCN(c2ccccc2)CC1 (stereo not given) | 37 | 7 | 14 | 0 | 4
O=C(NN1CCCCC1)c1ccccc1 | -7 | -2 | -2 | 0 | -2
CCOC(=O)C(C)Sc1ccc2nnc(CCNS(=O)(=O)c3ccccc3)n2n1 (stereo not given) | -3 | -8 | 1 | 0 | 0
COC(=O)c1[nH]c2c(c1C)C(=O)CC(c1cc(OC)c(OC)c(OC)c1)C2 (stereo not given) | -6 | 15 | · | · | -1
CCN(CC)CCOc1ccccc1C(C)=O | -5 | 2 | -3 | 0 | -3
COc1ccccc1N1CCN(C(=O)CSc2nc3ccccc3nc2N2CCC(C)CC2)CC1 | 38 | 15 | · | · | 11
Cc1cc(C)n2c(SCC(=O)Nc3ccc(F)cc3)nnc2n1 | 8 | 16 | · | · | -14
COc1ccccc1C(O)(C(=O)N(NC(C)=O)c1ccccc1)c1ccccc1OC | -5 | -71 | · | · | -63*
COc1ccc(C2c3[nH]c4ccccc4c3C[C@H]3C(=O)N(c4ccccc4C(=O)N4CCC[C@H]4C(=O)O)C(=O)N23)cc1 (stereo not given in full) | -6 | 7 | · | · | 0
COc1ccc(CNC(=O)c2c(F)c(F)c(F)c(F)c2F)cc1 | 5 | -14 | 53* | 0 | -1
COc1cc(C(=S)N2CCCC2)ccc1OCc1ccc(C)cc1 | -12 | 46 | · | · | 45
OCC1(Cc2cccc(C(F)(F)F)c2)CCN(Cc2cc(F)cc(F)c2)CC1 | 15 | 3 | 86* | 0 | -2
O=C1c2ccccc2C(Nc2ccc3c(c2)OCCO3)N1c1ccc(Cl)cn1 (stereo not given) | 39 | -58 | 11 | 0 | -54*
CC(C)Cc1cc(CN2CCC(CO)(Cc3cccc(C(F)(F)F)c3)CC2)[nH]n1 | 35 | 0 | 85* | 0 | 9
O=C1c2ccccc2C(=O)c2cc(S(=O)(=O)Nc3ccccc3)ccc21 | -13 | 1 | 0 | 0 | -2
CS(=O)(=O)N1CCN(c2ccccc2NC(=O)CSc2ccc(Cl)cc2)CC1 | 11 | 17 | 31 | 0 | 11
CN(C)/C=C1/C(=O)N(c2ccc([N+](=O)[O-])cc2)N=C1c1ccccc1 | -6 | 56* | -6 | 0 | 35
CCc1c(O)c(/C(C)=N\O)c(=O)n(-c2ccccc2)c1-c1ccccc1 | -10 | 17 | 67* | 0 | -3
CC(Oc1ncnc2ccccc12)C(=O)Nc1cccc(S(=O)(=O)N2CCOCC2)c1 (stereo not given) | -5 | 1 | 78* | 0 | -10
CCC(=O)NC1OC(CO)C(O)C(O)C1O (stereo not given) | -10 | 42 | -4 | 0 | 15
CC1=NNC(=O)/C1=C\c1cn(-c2ccccc2)nc1-c1ccc(F)cc1 | 26 | 146* | 100* | 0 | 111
COc1ccc(/C=C/C(=O)NC2CCCCCC2)cc1S(=O)(=O)N1CCOCC1 | -3 | 24 | 98* | 0 | 19
Cn1nc(C(=O)NNC(=O)COc2ccccc2)c2ccccc2c1=O | -3 | -8 | 55* | 0 | -2
COCCCN=C1NN=C(c2cc(C)n(-c3ccccc3F)c2C)CS1 | -1 | -48 | 25 | 1 | -42
CC(C)(C)c1ccc(OCCCC(=O)Nc2ccc(S(N)(=O)=O)cc2)cc1 | 3 | 56* | 73* | 0 | 26
O=C(c1ccc2nc(N3CCCCC3)sc2c1)N1CCN(Cc2ccc3c(c2)OCO3)CC1 | 22 | -41 | 68* | 0 | -31
O=C(CC1Nc2ccccc2NC1=O)Nc1cc(Cl)cc(Cl)c1 (stereo not given) | ? | 12 | 51* | 0 | 7
Cc1oc(-c2cccc(F)c2)nc1CN(Cc1ccccc1)C[C@@H]1CCC(=O)N1 | 19 | -23 | 59* | 0 | -4
